The values that follow come from ChEMBL document CHEMBL1799926, “Applying the pro-drug approach to afford highly bioavailable antagonists of P2Y(14)” (Bioorg Med Chem Lett, 2011).

What is called half-life is how long it takes for the measured level to halve. A low value points to fast loss. One may read the Ki as a measure of affinity in units of concentration, obtained from inhibition or displacement. The bioavailability is dose-corrected exposure relative to a reference, in per cent. A high value points to good availability. By CL/F is commonly meant the apparent clearance, not corrected for the fraction that reaches the circulation. The term AUC denotes the area under the concentration-time curve, a measure of exposure. A higher AUC goes with high exposure.

Bounds are passed on as bounds.

One series deals with Albumin (Homo sapiens, UniProt P02768). Kind of series: Binding affinity to 4.5 % human serum albumin.
The nature of series [1]: Half life in mouse at 75 mg/kg, po bid. Format: ADME, organism-based. Also on record: dose 75 mg/kg, route oral. As to conditions: in vivo.
A short description of series [2]: Binding affinity to chimpanzee P2Y14 receptor in presence of 2% human serum albumin. Also on record: species or system Pan troglodytes.
Series [3] is described as follows: Oral bioavailability in mouse at 75 mg/kg bid. Format: ADME, organism-based. As to conditions: in vivo.
Series [4] is described as follows: Binding affinity to chimpanzee P2Y14 receptor. Also on record: species or system Pan troglodytes.
A short description of series [5]: Clearance in mouse at 75 mg/kg, po bid. As to conditions: in vivo. On the set-up: dose 75 mg/kg, route oral. In kind it is ADME, organism-based.
Series [6] is described as follows: Metabolic stability in whole blood after 1 hr.
Series [7] in a line: Plasma concentration in mouse at 50 mg/kg, po after 24 hrs. In kind it is ADME, organism-based. On the set-up: dose 50 mg/kg, route oral. The gist of the method: (§1)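 Mice dosed orally at 50 mg/kg in 0.25% methocel. Plasma levels of the parent zwitterion were measured for both the parent and the ester prodrugs, giving AUC, 24 h concentration and clearance. For prodrugs, bioavailability is expressed as virtual F, based on parent-drug exposure.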

The nature of series [8]: Oral bioavailability in mouse at 50 mg/kg. In kind it is ADME, organism-based. The following applies: in vivo. The gist of the method: as §1
The test system of a further series is Mus musculus. Kind of series: (§2) AUC in mouse at 50 mg/kg, po after 24 hrs. Format: ADME, organism-based, Plasma. On the set-up: time < 24 hr, dose 50 mg/kg, route oral. The following applies: in vivo, 24 h. The gist of the method:
as §1

Series [9] in a line: as §2. Also on record: time < 24 hr, dose 50 mg/kg, route oral. As to conditions: plasma. Format: ADME, organism-based, Plasma. The gist of the method: as §1

Sequence of Albumin (P02768 whole entry): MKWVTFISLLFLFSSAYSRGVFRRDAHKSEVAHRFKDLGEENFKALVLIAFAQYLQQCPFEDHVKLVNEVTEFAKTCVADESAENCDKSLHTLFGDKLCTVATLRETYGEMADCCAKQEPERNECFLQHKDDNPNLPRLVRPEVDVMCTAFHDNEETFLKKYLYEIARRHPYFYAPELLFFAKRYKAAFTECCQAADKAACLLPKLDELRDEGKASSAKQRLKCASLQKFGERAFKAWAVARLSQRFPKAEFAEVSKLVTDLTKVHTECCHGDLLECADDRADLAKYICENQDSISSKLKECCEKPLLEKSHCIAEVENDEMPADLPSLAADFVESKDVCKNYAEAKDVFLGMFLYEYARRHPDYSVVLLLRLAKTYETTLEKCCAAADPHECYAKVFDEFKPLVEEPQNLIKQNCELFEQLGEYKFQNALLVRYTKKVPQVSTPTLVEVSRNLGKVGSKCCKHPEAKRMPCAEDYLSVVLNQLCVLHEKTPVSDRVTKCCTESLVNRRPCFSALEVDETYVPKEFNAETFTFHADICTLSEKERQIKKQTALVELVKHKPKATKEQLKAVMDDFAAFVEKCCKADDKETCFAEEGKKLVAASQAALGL

The molecule `O=C(O)c1cc(-c2ccc([C@@H](O)C(F)F)cc2)c2ccc(-c3ccc(C(F)(F)F)cc3)cc2c1` gave an Activity on Albumin of over 99%. This molecule also gave a half-life in [1] of 3 h. The figures for the Ki in series [2] and in [4] were 1290 nM and 4 nM, respectively. The molecule also had a bioavailability in [3] of 67%. In [5], this molecule yielded an apparent clearance (CL/F) of 1.6 mL/min/kg.
As for `CC(=O)OCOC(=O)c1cc(-c2ccc(C3CCNCC3)cc2)c2ccc(-c3ccc(C(F)(F)F)cc3)cc2c1`, the Stability result in series [6] is listed as “Unstable”.
The same measure, in the same setting: the result for `CC(OCC(=O)C(C)C)OC(=O)c1cc(-c2ccc(C3CCNCC3)cc2)c2ccc(-c3ccc(C(F)(F)F)cc3)cc2c1` (stereo not drawn) reads “Unstable”; that for `CN(C)CCOC(=O)c1cc(-c2ccc(C3CCNCC3)cc2)c2ccc(-c3ccc(C(F)(F)F)cc3)cc2c1`, “Unstable”.
In turn, `CN(C)C(=O)COC(=O)c1cc(-c2ccc(C3CCNCC3)cc2)c2ccc(-c3ccc(C(F)(F)F)cc3)cc2c1` displayed a concentration at 24 h in series [7] of 2280 nM. In series [6], the Stability entry is on record as “Unstable”. In [8], the bioavailability is 67%. For the same molecule, in the series on Mus musculus, the AUC stood at 54 µM·h.
In series [7], `O=C(O)c1cc(-c2ccc(C3CCNCC3)cc2)c2ccc(-c3ccc(C(F)(F)F)cc3)cc2c1` [PPTN] registered a concentration at 24 h of 680 nM. In addition, the Ki in [2] amounted to 35 nM; in [4], 1.9 nM. This molecule yielded a bioavailability in series [8] of 5%. This molecule also registered an area under the curve (AUC) at 24 h in [9] of 23 µM·h.
